Source: ChEMBL document CHEMBL1123966, “Ring-substituted [1,2-bis(4-hydroxyphenyl)ethylenediamine]dichloroplatinum (II) complexes: compounds with a selective effect on the hormone-dependent mammary carcinoma” (1988)

Tests used:
MCF7S [1] = experiment: Incorporation of [3H]- thymidine in hormone dependent MCF-7 breast cancer cells; format: functional, cell-based; conditions: Homo sapiens
[2] = Cell growth inhibition of MXT-ER- breast cancer cells at a dose of 13.4 mg/kg; format: functional, organism-based; design: dose 13.4 mg/kg; conditions: Mus musculus, Cancer cell lines
How it was run: (§1)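 Hormone-independent MXT mammary carcinoma (ER−) in mice. Equimolar doses (2 × 10⁻⁵ M/kg) were given sc three times a week (Mon, Wed, Fri) in polyethylene glycol 400/H₂O (1:1), or in olive oil for some agents. Median tumor area was measured at the end of a 2-week therapy and expressed as T/C %.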

MDA-MB-231 [3] = experiment: Incorporation of [3H]- thymidine into hormone independent MDA-MB-231 breast cancer cells; format: functional, cell-based; conditions: Homo sapiens
MDA-MB-231 [4] = experiment: Incorporation of [3H]- thymidine in hormone independent MDA-MB-231 breast cancer cells; format: functional, cell-based; conditions: Homo sapiens
Mus musculus [5] = experiment: Median tumor weight of MXT ER+ determined at the end of 6 week therapy at a dose of 13.4 mg/kg; format: functional, organism-based; design: dose 13.4 mg/kg
How it was run: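 BDF1 mice with hormone-dependent MXT mammary carcinoma (ER+). Equimolar dosing at 2 × 10⁻⁵ M/kg, given sc three times a week (Mon/Wed/Fri) for 6 weeks as a solution or suspension in PEG 400/H₂O 1:1. Median tumor weight was taken at the end of therapy; U test (Wilcoxon, Mann, Whitney).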

MCF7S [6] = experiment: Cell growth inhibition in hormone dependent MCF 7 breast cancer cells; format: functional, cell-based; conditions: Homo sapiens
MDA-MB-231 [7] = experiment: Cell growth inhibition in hormone independent MDA-MB-231 breast cancer cells; format: functional, cell-based; conditions: Homo sapiens
[8] = Cell growth inhibition of MXT-ER+ breast cancer cells at a dose of 13.4 mg/kg; format: functional, organism-based; design: dose 13.4 mg/kg; conditions: Mus musculus, Cancer cell lines
How it was run: (§2)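 Hormone-dependent MXT mammary carcinoma (ER+) model. Equimolar doses (2 × 10⁻⁵ M/kg) were given sc three times weekly (Mon, Wed, Fri) as a solution or suspension in polyethylene glycol 400/H₂O (1:1); some agents were given in olive oil. Median tumor weight was taken at the end of 6 weeks of therapy and given as T/C %. Significance was tested by the Wilcoxon-Mann-Whitney U test.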

Mus musculus [9] = experiment: Uterotrophic effect in BDF1 mouse at a dose of 13.4 mg/kg; format: functional, organism-based; design: dose 13.4 mg/kg; conditions: Uterus
How it was run: (§3)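 Uterus of BDF1 mice in the MXT ER+ study. Equimolar dosing at 2 × 10⁻⁵ M/kg, sc in PEG 400/H₂O 1:1 three times a week (Mon/Wed/Fri). Uterine response = [uterus dry weight (mg)/body weight (g)] × 100, determined after 6 weeks of therapy; U test.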

Mus musculus [10] = organism: Mus musculus; experiment: Uterotrophic effect in BDF1 mouse measured as([weight of uterus (mg)/body weight (g)] *100); format: functional
How it was run: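 Female BDF1 mice carrying MXT ER+ mammary carcinoma were dosed in olive oil, sc, three times a week, for 6 weeks. At the end of therapy, uterotropic effect = [uterus dry weight (mg)/body weight (g)] × 100, given as mean ± SD and as T/C % versus control. Significance was by the U test.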

[11] = Cell growth inhibition MXT-ER+ breast cancer cells at a dose of 10.9 mg/kg; format: functional, organism-based; design: dose 10.9 mg/kg; conditions: Mus musculus, Cancer cell lines; how it was run: as §2
[12] = Cell growth inhibition MXT-ER- breast cancer cells at a dose of 10.9 mg/kg; format: functional, organism-based; design: dose 10.9 mg/kg; conditions: Mus musculus, Cancer cell lines; how it was run: as §1
Mus musculus [13] = experiment: Median tumor weight of MXT (mammary carcinoma) ER+ determined at the end of 6 week therapy at a dose of 10.9 mg/kg; format: functional, organism-based; design: dose 10.9 mg/kg; how it was run: as §2
Mus musculus [14] = experiment: Uterotrophic effect in BDF1 mouse at a dose of 10.9 mg/kg; format: functional, organism-based; design: dose 10.9 mg/kg; conditions: Uterus; how it was run: as §3
[15] = Cell growth inhibition MXT-ER- breast cancer cells at a dose of 11.3 mg/kg; format: functional, organism-based; design: dose 11.3 mg/kg; conditions: Mus musculus, Cancer cell lines; how it was run: as §1
Mus musculus [16] = experiment: Uterotrophic effect in BDF1 mouse at a dose of 11.3 mg/kg; format: functional, organism-based; design: dose 11.3 mg/kg; conditions: Uterus; how it was run: as §3
[17] = Cell growth inhibition MXT-ER+ breast cancer cells at a dose of 11.3 mg/kg; format: functional, organism-based; design: dose 11.3 mg/kg; conditions: Mus musculus, Cancer cell lines; how it was run: as §2
Mus musculus [18] = experiment: Median tumor weight of MXT (mammary carcinoma) ER+ determined at the end of 6 week therapy at a dose of 11.3 mg/kg; format: functional, organism-based; design: dose 11.3 mg/kg; how it was run: as §2
Mus musculus [19] = organism: Mus musculus; experiment: Uterotrophic effect in BDF1 mouse at a dose of 8 mg; format: functional, Uterus
How it was run: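 Uterus of BDF1 mice in the MXT ER+ study. Equimolar dosing at 2 × 10⁻⁵ M/kg, sc in olive oil three times a week (Mon/Wed/Fri). Uterine response = [uterus dry weight (mg)/body weight (g)] × 100, determined at the end of the 6-week therapy; U test.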

[20] = Cell growth inhibition of MXT-ER+ breast cancer cells at a dose of 8 mg; format: functional; conditions: Mus musculus; Cancer cell lines; how it was run: as §2
Mus musculus [21] = organism: Mus musculus; experiment: Median tumor weight of MXT ER+ (mammary carcinoma) determined at the end of 6 week therapy at a dose of 8 mg; format: functional
How it was run: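 BDF1 mice with hormone-dependent MXT mammary carcinoma (ER+). Equimolar dosing at 2 × 10⁻⁵ M/kg, given sc in olive oil three times a week (Mon/Wed/Fri) for 6 weeks. Median tumor weight was taken at the end of therapy and compared with controls by the Wilcoxon–Mann–Whitney U test.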

Row | Compound | ED50 (MCF7S [1]) [nM] | T/C (MCF7S [1]) [%] | ED50 (MDA-MB-231 [3]) [nM] | T/C (MDA-MB-231 [4]) [%] | ED50 (MCF7S [6]) [nM] | T/C (MCF7S [6]) [%] | ED50 (MDA-MB-231 [7]) [nM] | T/C (MDA-MB-231 [7]) [%] | Effect (Mus musculus [10]) | other results
1 | meso-7-PtCl2(2-Br) | 1400 | 15 | 1200 | 13 | 3100 | 30 | 4300 | 43 | 89.3 | T/C [2]: 65%; Med tumor weight (Mus musculus [5]): 57 mg; T/C [8]: 12%; T/C (Mus musculus [9]): 99%
2 | meso-4-PtCl2(2-F) | 1500 | 16 | 900 | 12 | 4800 | 49 | 1500 | 21 | 89.9 | T/C [11]: 30%; T/C [12]: 60%; Med tumor weight (Mus musculus [13]): 143 mg; T/C (Mus musculus [14]): 100%
3 | meso-2-PtCl2(2-6-(CH3)2) | 900 | 4 | 2700 | 28 | 3100 | 17 | 2700 | 34 | 86.6 | T/C [15]: 63%; T/C (Mus musculus [16]): 96%; T/C [17]: 9%; Med tumor weight (Mus musculus [18]): 40 mg
4 | CC/C(=C(\c1ccccc1)c1ccc(OCCN(C)C)cc1)c1ccccc1 [TAMOXIFEN] | – | – | – | – | – | – | – | – | 72.3 | T/C (Mus musculus [19]): 80%; T/C [20]: 3%; Med tumor weight (Mus musculus [21]): 16 mg
